From ChEMBL document CHEMBL1139499, “Nucleotides and pronucleotides of 2,2-bis(hydroxymethyl)methylenecyclopropane analogues of purine nucleosides: synthesis and antiviral activity” (J Med Chem, 2005)

Tests used:
[1] = tested on: Hepatitis B virus; assay: Effective concentration required to inhibit hepatitis B virus replication in 2.2.15 cells in DNA hybridization assay; format: functional, organism-based; settings: HepG2 2.2.15
Procedure, shortened: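 HBV assayed in 2.2.15 cells by DNA hybridization. CC50 values are those from the EBV/H-1 cytotoxicity determination, run in CEM cells. Single experiments unless specified otherwise.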

[2] = tested on: Human alphaherpesvirus 1; assay: Effective concentration required to inhibit herpes simplex virus 1 in HFF cells in cytopathic effect (CPE) assay; format: functional, organism-based; settings: Human alphaherpesvirus 1, HFF
Procedure, shortened: (§1)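 HSV-1 and HSV-2 assayed in HFF cells by cytopathic effect (CPE) inhibition and by plaque reduction. Cytotoxicity measured in HFF cells. Single experiments unless specified otherwise.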

[3] = tested on: Human betaherpesvirus 5; assay: Effective concentration for antiviral activity against AD169 strain of human cytomegalovirus in plaque reduction assay; format: functional, organism-based
Procedure, shortened: (§2)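 Human CMV (Towne and AD169 strains) grown in HFF cell culture; antiviral effect read by plaque reduction or by cytopathic effect (CPE) inhibition. Cytotoxicity measured in HFF cells. Single experiments unless specified otherwise.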

[4] = tested on: Human alphaherpesvirus 1; assay: Effective concentration required to inhibit herpes simplex virus 1 in BSC-1 cells in ELISA; format: functional, organism-based; settings: Human alphaherpesvirus 1, BSC-1
Procedure, shortened: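 HSV-1 assayed in BSC-1 cells with ELISA read-out; cytotoxicity in these assays determined in KB cells. Single experiments unless specified otherwise.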

[5] = Effective concentration required to inhibit varicella zoster virus replication in HFF cells; format: functional, cell-based; settings: Human alphaherpesvirus 3, HFF
Procedure, shortened: (§3)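 VZV assayed in HFF cells by cytopathic effect (CPE) inhibition or by plaque reduction. Single experiments unless specified otherwise.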

[6] = tested on: Human alphaherpesvirus 1; assay: Effective concentration required to inhibit herpes simplex virus 1 in vero cells in plaque reduction assay; format: functional, organism-based; settings: Human alphaherpesvirus 1, Vero
Procedure, shortened: (§4)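 HSV-1 and HSV-2 assayed in Vero cells by plaque reduction. Single experiments unless specified otherwise.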

[7] = tested on: Human gammaherpesvirus 4; assay: Effective concentration required to inhibit Epstein-barr virus replication in daudi cells in viral capsid immunofluorescence ELISA; format: functional, organism-based; settings: human gammaherpesvirus 4, Daudi
[8] = tested on: Vero; assay: Cytotoxic concentration required to inhibit herpes simplex virus 1 infected vero cells; format: functional; settings: Chlorocebus sabaeus
[9] = tested on: HFF; assay: Cytotoxic concentration against towne strain of human cytomegalovirus infected HFF cells of human (visual cytotoxicity); format: functional; procedure, shortened: as §2
[10] = tested on: Daudi; assay: Cytotoxic concentration to inhibit replication in daudi cells; format: functional; settings: Homo sapiens
[11] = tested on: Human betaherpesvirus 5; assay: Effective concentration for antiviral activity against towne strain of human cytomegalovirus in plaque reduction assay; format: functional, organism-based; procedure, shortened: as §2
[12] = tested on: KB (Homo sapiens); assay: Cytotoxic concentration required to inhibit KB cells
[13] = Cytotoxic concentration to inhibit replication in H-1 cells (in CEM cells); format: functional; settings: Homo sapiens, CCRF-CEM
Procedure, shortened: (§5)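 EBV assayed in H-1 cells by DNA hybridization. Cytotoxicity determined separately in CEM cells. Single experiments unless specified otherwise.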

[14] = tested on: MEF; assay: Cytotoxic concentration against murine cytomegalovirus infected MEF cells; format: functional; settings: Mus musculus
[15] = tested on: Human alphaherpesvirus 2; assay: Effective concentration required to inhibit herpes simplex virus 2 in vero cells in plaque reduction assay; format: functional, organism-based; settings: Human alphaherpesvirus 2, Vero; procedure, shortened: as §4
[16] = tested on: Human alphaherpesvirus 2; assay: Effective concentration required to inhibit herpes simplex virus 2 in HFF cells in cytopathic effect (CPE) assay; format: functional, organism-based; settings: Human alphaherpesvirus 2, HFF; procedure, shortened: as §1
[17] = tested on: Human gammaherpesvirus 4; assay: Effective concentration required to inhibit Epstein-barr virus replication in H-1 cells in DNA hybridization assay; format: functional, organism-based; settings: human gammaherpesvirus 4, H-1; procedure, shortened: as §5
[18] = tested on: HFF; assay: Cytotoxic concentration against AD169 strain of human cytomegalovirus infected HFF cells of human (by neutral red uptake); format: functional
[19] = tested on: HFF; assay: Cytotoxic concentration against AD169 strain of human cytomegalovirus infected HFF cells of human (by cytopathic effect inhibition assay); format: functional; procedure, shortened: as §2
[20] = Effective concentration required to inhibit varicella zoster virus replication in HFF cells in cytopathic reduction assay; format: functional, cell-based; settings: Human alphaherpesvirus 3, HFF; procedure, shortened: as §3
[21] = Effective concentration required to inhibit varicella zoster virus replication in HFF cells in plaque reduction assay; format: functional, cell-based; settings: Human alphaherpesvirus 3, HFF; procedure, shortened: as §3
[22] = tested on: HFF; assay: Cytotoxic concentration against towne strain of human cytomegalovirus infected HFF cells of human (visual cytotoxicity); range=100-200; format: functional; procedure, shortened: as §2
[23] = tested on: HFF; assay: Cytotoxic concentration to inhibit replication in HFF cells in cytopathic effect inhibition assay; format: functional; settings: Homo sapiens; procedure, shortened: as §2
[24] = tested on: HFF; assay: Cytotoxic concentration to inhibit Herpes simplex virus 2 infected HFF cells; format: functional; settings: Homo sapiens; procedure, shortened: as §1
[25] = tested on: Vero; assay: Cytotoxic concentration required to inhibit herpes simplex virus 2 infected vero cells; format: functional; settings: Chlorocebus sabaeus
[26] = tested on: HFF; assay: Cytotoxic concentration to inhibit Herpes simplex virus 1 infected HFF cells; format: functional; settings: Homo sapiens; procedure, shortened: as §1
[27] = tested on: HFF; assay: Cytotoxic concentration against town strain of human cytomegalovirus infected HFF cells of human (visual cytotoxicity); format: functional; procedure, shortened: as §2

Compound | EC50 [1] [µM] | EC50 [2] [µM] | EC50 [3] [µM] | EC50 [4] [µM] | EC50 [5] [µM] | EC50 [6] [µM] | EC50 [7] [µM] | CC50 [9] [µM] | CC50 [10] [µM] | EC50 [11] [µM] | CC50 [12] [µM] | CC50 [13] [µM] | CC50 [14] [µM] | EC50 [15] [µM] | EC50 [16] [µM] | EC50 [17] [µM] | CC50 [18] [µM] | other results
Nc1nc(O)c2ncn(/C=C3/CC34COP(=O)(O)OC4)c2n1 (stereo not drawn) | 0.8 | > 301 | 6 | 20 | > 301 | 16 | 0.96 | > 100 | > 150 | 20 | > 100 | > 100 | > 301 | 22 | 242 | > 20 | > 301 | CC50 [8]: > 100 µM
Nc1nc(O)c2ncn(/C=C3\CC34COP(=O)(O)OC4)c2n1 (stereo not drawn) | > 20 | > 299 | > 299 | > 100 | > 299 | > 50 | > 150 | > 100 | > 150 | > 100 | > 100 | > 100 | – | 50 | > 299 | > 20 | – | CC50 [19]: > 299 µM
COC(=O)C(C)NP(=O)(OCC1(CO)C/C1=C/n1cnc2c(O)nc(N)nc21)Oc1ccccc1 (stereo not drawn) | 4.1 | > 198 | 8.1 | > 100 | – | > 50 | > 99 | > 100 | > 198 | 3.6 | > 100 | 35 | > 198 | > 50 | > 198 | 3.4 | > 198 | EC50 [20]: 6.3 µM; EC50 [21]: 7.3 µM
Nc1nc2c(ncn2/C=C2/CC2(CO)CO)c(=O)[nH]1 [FILOCICLOVIR] | > 10 | > 380 | 0.49 | > 100 | > 380 | > 50 | – | – | 74 | 0.33 | > 100 | > 50 | > 380 | > 50 | > 380 | – | > 380 | CC50 [22]: 200 µM
COC(=O)C(C)NP(=O)(OCC1(CO)C/C1=C\n1cnc2c(N)ncnc21)Oc1ccccc1 (stereo not drawn) | > 20 | > 205 | > 205 | > 100 | > 205 | > 30 | > 102 | > 100 | > 102 | > 100 | > 100 | > 25 | – | > 30 | > 205 | > 20 | – | CC50 [19]: > 205 µM
Nc1nc2c(ncn2COCCO)c(=O)[nH]1 [ACYCLOVIR] | – | 0.9 | – | 1.5 | 1.6 | 13.5 | 1.1 | – | > 222 | – | > 100 | – | – | 32.3 | 6.7 | – | – | CC50 [23]: > 444 µM; CC50 [24]: > 444 µM; CC50 [8]: > 200 µM; CC50 [25]: > 200 µM; CC50 [26]: > 444 µM
Nc1nc2c(ncn2COC(CO)CO)c(=O)[nH]1 [GANCICLOVIR] | – | – | 1.6 | – | – | – | – | – | – | 2.1 | – | – | > 392 | – | – | 5 | > 392 | CC50 [27]: > 100 µM
